Data taken from ChEMBL document CHEMBL1126651, “Synthesis and biological evaluation of 1-[1-(2-benzo[b]thienyl)cyclohexyl]piperidine homologues at dopamine-uptake and phencyclidine- and sigma-binding sites” (J Med Chem, 1993).

Legend:
[1] = organism: Rattus norvegicus; experiment: (§1) Compound is evaluated for [3H]dopamine uptake inhibition in rat forebrain; format: functional
[2] = target: Glutamate NMDA receptor; experiment: Ability of compound to displace [3H]TCP from rat brain homogenates; format: tissue-based
[3] = target: T1, Sodium-dependent dopamine transporter (Rattus norvegicus, UniProt P23977); experiment: Inhibition of [3H]cocaine binding to rat forebrain […]
T1 sequence (P23977 whole entry): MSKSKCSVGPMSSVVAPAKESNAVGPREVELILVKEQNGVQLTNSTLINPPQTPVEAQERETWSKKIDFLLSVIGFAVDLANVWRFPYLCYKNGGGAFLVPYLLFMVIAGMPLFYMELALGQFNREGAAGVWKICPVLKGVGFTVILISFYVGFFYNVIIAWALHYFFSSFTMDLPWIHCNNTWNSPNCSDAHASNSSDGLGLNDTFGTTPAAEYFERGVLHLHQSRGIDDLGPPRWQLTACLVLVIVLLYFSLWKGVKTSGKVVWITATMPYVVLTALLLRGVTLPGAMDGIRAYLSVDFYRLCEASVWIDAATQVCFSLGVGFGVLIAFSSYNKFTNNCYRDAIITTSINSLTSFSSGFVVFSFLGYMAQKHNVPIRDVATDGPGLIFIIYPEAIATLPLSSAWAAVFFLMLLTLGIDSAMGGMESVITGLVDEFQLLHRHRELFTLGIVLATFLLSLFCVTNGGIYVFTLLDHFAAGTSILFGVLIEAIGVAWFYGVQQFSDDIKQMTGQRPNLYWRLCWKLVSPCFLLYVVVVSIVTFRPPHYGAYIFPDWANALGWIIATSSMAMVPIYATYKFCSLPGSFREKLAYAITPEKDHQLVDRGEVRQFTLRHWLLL
Method in brief: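 Rat forebrain membranes washed in 0.25 M sucrose/10 mM Na2HPO4 pH 7.4. […] Filtration with ice-cold saline wash, then scintillation counting. Six concentrations in triplicate, duplicate experiments on different preparations. IC50 taken as 50% inhibition of total binding.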

[4] = Ratio of IC50 of [3H]cocaine to that of dopamine; format: functional
[5] = target: T1, Sodium-dependent dopamine transporter; experiment: Displacement of [3H]BTCP (1-[1-(2-benxo[b]thienyl)cyclohexyl]piperidine) from rat forebrain dopamine transporter
Method in brief: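 Rat forebrain membranes (40000 g pellet) in 0.32 M sucrose/10 mM Tris·HCl pH 7.4. 0.4-0.6 nM [3H]BTCP incubated with test compound in 50 mM Na phosphate buffer, pH 7.4, for 90 min on ice. Nonspecific binding with 10 µM BTCP. Filtration, then scintillation counting. Six concentrations in triplicate, duplicate experiments on different preparations. IC50 taken as 50% inhibition of total binding.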

[6] = target: Glutamate NMDA receptor; experiment: Binding affinity of compound at site labelled by [3H]TCP in guinea pig brain homogenates; format: tissue-based
[7] = organism: Rattus norvegicus; experiment: as §1
[8] = target: Glutamate NMDA receptor; experiment: Ability to displace [3H]-TCP from rat brain homogenate; format: tissue-based

## c1ccc2sc(C3(N4CCCCCC4)CCCCCC3)cc2c1
[1]
  IC50: 252 nM
[2]
  Ki: > 10000 nM
[3]
  IC50: 386 nM
[4]
  Ratio: 1.5
[5]
  IC50: 67 nM

## c1ccc2sc(C3(N4CCCCCC4)CCCCC3)cc2c1
[1]
  IC50: 43 nM
[3]
  IC50: 36 nM
[4]
  Ratio: 0.84
[5]
  IC50: 18 nM
[6]
  Ki: > 10000 nM

## c1ccc2sc(C3(N4CCCC4)CCCCCC3)cc2c1
[1]
  IC50: 27 nM
[2]
  Ki: > 10000 nM
[3]
  IC50: 52 nM
[4]
  Ratio: 1.9
[5]
  IC50: 13 nM

## c1ccc2sc(C3(N4CCCCC4)CCCCCC3)cc2c1
[1]
  IC50: 55 nM
[2]
  Ki: > 10000 nM
[3]
  IC50: 111 nM
[4]
  Ratio: 2
[5]
  IC50: 19 nM

## c1ccc2sc(C3(N4CCCCCC4)CCCC3)cc2c1
[1]
  IC50: 132 nM
[3]
  IC50: 62 nM
[4]
  Ratio: 0.47
[5]
  IC50: 21 nM
[6]
  Ki: > 10000 nM

## c1ccc2sc(C3(N4CCCCC4)CCCC3)cc2c1
[1]
  IC50: 24 nM
[3]
  IC50: 76 nM
[4]
  Ratio: 3.2
[5]
  IC50: 15 nM
[6]
  Ki: > 10000 nM

## c1ccc2sc(C3(N4CCCC4)CCCCC3)cc2c1
[1]
  IC50: 11 nM
[3]
  IC50: 12 nM
[4]
  Ratio: 1.1
[5]
  IC50: 6.7 nM
[6]
  Ki: > 10000 nM

## COC(=O)[C@H]1[C@@H](OC(=O)c2ccccc2)C[C@@H]2CC[C@H]1N2C [COCAINE]
[7]
  IC50: 138 nM

## c1ccc2sc(C3(N4CCCCC4)CCCCC3)cc2c1
[1]
  IC50: 9 nM
[3]
  IC50: 41 nM
[4]
  Ratio: 4.6
[8]
  Ki: > 10000 nM
[5]
  IC50: 0.66 nM

## NC1(c2cc3ccccc3s2)CCCC1
[1]
  IC50: 148 nM
[2]
  Ki: > 10000 nM
[3]
  IC50: 933 nM
[4]
  Ratio: 6.3
[5]
  IC50: 630 nM

## NC1(c2cc3ccccc3s2)CCCCCC1
[1]
  IC50: 550 nM
[2]
  Ki: > 10000 nM
[3]
  IC50: 1340 nM
[4]
  Ratio: 2.4
[5]
  IC50: 416 nM

## c1ccc2sc(C3(N4CCCC4)CCCC3)cc2c1
[1]
  IC50: 19 nM
[3]
  IC50: 26 nM
[4]
  Ratio: 1.4
[5]
  IC50: 13 nM
[6]
  Ki: > 10000 nM

## NC1(c2cc3ccccc3s2)CCCCC1
[1]
  IC50: 78 nM
[3]
  IC50: 684 nM
[4]
  Ratio: 8.8
[5]
  IC50: 123 nM
[6]
  Ki: > 10000 nM
